CDK5 inh – blocks human CDK5/p35 kinase activity; Q00535+Q15078; inhibition, % at 10 µM; 330,000 tested, 0.01% active; Recombinant CDK5/p35, ADP-Glo luminescence, 60 min;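 active = highest replicate inhibition of at least 50% and at least 75% of replicates reaching 50%; inconclusive = only one of the two criteria met; inactive = both criteria failed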;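 note: plate controls were DMSO neutral control for no effect and GW8510 at 10 µM for full effect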
Env fusion inh – blocks HIV Env-driven cell-cell fusion. HeLa-JRFL Env/CEM21 cell fusion, luciferase. inhibition, % at 12.3 µM. 360,000 tested, 1.1% active;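 active = mean replicate inhibition score of at least 50 and every replicate individually at or above 50; inconclusive = only one of the two criteria met; inactive = mean below 50 and not all replicates reaching 50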;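 note: 0% = plate neutral controls and 100% = maraviroc near 300 nM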
GSK3A inh – human GSK-3 alpha kinase inhibition; inhibition, % at 10 µM; 320,000 tested, 0.1% active; ADP-Glo luminescence, 60 min;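 active = more than half of replicates show inhibition above 20%; inconclusive = some but at most half of replicates above 20% inhibition; inactive = no replicate shows inhibition above 20%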;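 note: GST-tagged GSK-3 alpha with peptide substrate and 25 µM ATP; 0% = DMSO neutral wells and 100% = GW8510 positive control wells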
Target sequence (P49840 whole entry, looked up): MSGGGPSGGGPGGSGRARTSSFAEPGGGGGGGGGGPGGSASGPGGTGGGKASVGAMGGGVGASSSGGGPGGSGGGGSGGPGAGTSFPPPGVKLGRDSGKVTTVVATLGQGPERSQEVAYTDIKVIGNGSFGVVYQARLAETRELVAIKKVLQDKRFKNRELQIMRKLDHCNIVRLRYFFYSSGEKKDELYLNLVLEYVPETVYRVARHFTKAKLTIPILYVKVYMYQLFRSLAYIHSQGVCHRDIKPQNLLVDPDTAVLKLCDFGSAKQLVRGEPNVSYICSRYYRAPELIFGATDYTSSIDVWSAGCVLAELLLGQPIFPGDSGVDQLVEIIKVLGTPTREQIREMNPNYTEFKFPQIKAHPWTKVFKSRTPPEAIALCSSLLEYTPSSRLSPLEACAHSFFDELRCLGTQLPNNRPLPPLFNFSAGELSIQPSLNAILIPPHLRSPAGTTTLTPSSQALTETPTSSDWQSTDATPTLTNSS
STK33 kinase inh – human STK33 kinase inhibition | 320,000 tested, 0.073% active | purified STK33, MBP phosphorylation, ADP-Glo luminescence | Q9BYT3 | inhibition, % at 10 µM;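 active = inhibition at or above 25%, using the most active replicate where run in duplicate; inactive = inhibition below 25%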
GSK3beta inhib – inhibitors of human GSK3beta kinase; P49841; activity score (negative = inhibition), % at 10 µM; GST-GSK3beta kinase, ADP-Glo luminescence, 60 min; stronger effect = lower value; 300,000 tested, 0.038% active; AID 2097;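 active = more than half of replicate wells score below -50%, meaning over 50% inhibition versus plate controls; inconclusive = some replicates but at most half score below -50%; inactive = no replicate scores below -50%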;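 note: 0% = median DMSO wells and -100% = median GW8510 positive control wells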
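Test system: GST-tagged human GSK3beta kinase, cell-free; evaluation: activity score scaled between in-plate DMSO and GW8510 controls; measured by: ADP-Glo luminescence; incubation: 60 min reaction, RT; benchmarks: DMSO and 20 µM GW8510; reagent: peptide substrate plus 25 µM ATP (final); medium: Tris/MgCl2 kinase buffer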
GSIS activator – GLuc luminescence reporter in INS-1E cells, primary screen for activators of glucose-dependent secretion of insulin; INS-1E GLuc reporter insulin secretion, 2-3 h; activation, % at 16.6 µM; 370,000 tested, 0.61% active; AID 743287;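 active = lowest replicate activation of at least 40%, so every replicate reaches that level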;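 note: 0% = median of neutral control wells and 100% = median of IBMX positive control wells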
Starred values were filed as active, the others as inactive; u = inconclusive; x = no result given; [ ] = dose if it differs, or a comment. Hits are enriched below; roughly 1.4% of the tested compounds scored in any of these assays.

SMILES	CDK5 inh	Env fusion inh	GSK3A inh	STK33 kinase inh	GSK3beta inhib	GSIS activator
CCOc1ccc(CCNC(=O)COC(=O)COc2ccc(Cl)cc2)cc1OCC	-7	-8	-3	-2	2	45*
COc1ccc(C#Cc2cnc3c(c2)C(=O)N([C@@H](C)CO)C[C@@H](C)[C@H](CN(C)C(=O)CN(C)C)O3)cc1	x	6[16.7 µM]	x	x	x	21
CSc1nc(Nc2ccc(Cl)cc2)c(C#N)c(=O)[nH]1	0	u	-1	-1	-1	25
O=C(CNC(=O)c1ccc(Cl)cc1)NCC(F)(F)F	-2	5	-2	-1	-1	28
CC[C@@]12C(=O)N(c3cccc(C)c3)C(=O)N1[C@H](c1ccc(OC)cc1)[C@@H]1C(=O)N(C(C)(C)C)C(=O)[C@@H]12	0	x	-1	0	-5	x
C[C@@H]1CN([C@@H](C)CO)C(=O)c2cccc(N(C)C)c2O[C@H]1CN(C)Cc1ccc(-c2ccccc2)cc1	x	15[16.7 µM]	x	x	x	-10
O=C(C[C@H]1C[C@H]2c3cc(NC(=O)Cc4ccncc4)ccc3O[C@H]2[C@@H](CO)O1)NCc1ccccn1	x	-5[16.7 µM]	x	x	x	-13
CCCN1[C@H](C(=O)N[C@@H](C)c2ccccc2)[C@@H](CO)[C@@H]2Cn3c(ccc(-c4cccc(F)c4)c3=O)[C@@H]21	x	64*[16.7 µM]	x	x	x	-14
CCOc1ccc(C(=O)Nc2ccccc2-c2ccccc2)cc1Cl	0	-48	-2	0	2	-28
CO[C@H]1CN(C)C(=O)c2cc(NC(=O)C3CCOCC3)ccc2OC[C@H](C)N(Cc2nccs2)C[C@H]1C	x	74*	x	x	x	-1
CC(=O)c1nn(-c2ccccc2)cc1C(=O)c1ccc(C)cc1	x	17	-1	-1	2	x
Cc1ccccc1OCC(=O)Nc1ccccc1-c1ccccc1NC(=O)COc1ccccc1C	-2	64*	0	-2	3	-35
COc1ccc(CNC(=O)CCc2c[nH]c3ccccc23)cc1	-2	9	12	10	0	14
Cc1cc(C(=O)CSc2nnc3ccccn23)c(C)n1-c1ccccc1	-5	61*	-3	0	2	15
O=[N+]([O-])c1c(-c2cn[nH]c2)n[nH]c1-c1cn[nH]c1	-1	-20	67*	13	-35	26
N#C/C(=C\c1ccc(O)c(O)c1)C(=O)c1ccc(O)c(O)c1	13	-412	9	28*	x	x
C[C@H](CO)N1C[C@H](C)[C@@H](CN(C)Cc2ccncc2)Oc2cc(C3=CCCCC3)ccc2S1(=O)=O	x	64*[16.7 µM]	x	x	x	3
C[C@H](CO)N1C[C@H](C)[C@H](CN(C)C(=O)[C@H](C)c2ccccc2)OCc2ccccc2-c2ccccc2C1=O	x	8[16.7 µM]	x	x	x	4
CCN1CCN(CCNC(=O)c2ccc(/C=C3\Sc4ccccc4N(Cc4ccccc4F)C3=O)cc2)CC1	-6	6	2	1	-3	135
COc1ccc(S(=O)(=O)N(C)C[C@@H]2Oc3ccc(NC(=O)Cn4cnnn4)cc3CC(=O)N([C@@H](C)CO)C[C@H]2C)cc1	x	-10[16.7 µM]	x	x	x	9
C[C@@H]1CN([C@H](C)CO)C(=O)c2ccccc2-c2ccccc2CO[C@@H]1CN(C)Cc1ccc(Cl)c(Cl)c1	x	x	x	x	x	14
O=C(Nc1ccc(F)cc1)Nc1ccc2c(c1)[C@@H]1C[C@@H](CC(=O)N3CCCCC3)O[C@@H](CO)[C@@H]1O2	x	-9[16.7 µM]	x	x	x	-12
CCCNC(=O)C[C@H]1C[C@H]2c3cc(NC(=O)CN(C)C)ccc3O[C@H]2[C@@H](CO)O1	x	80*[16.7 µM]	x	x	x	1
O=C(O)c1ccc(N/N=C/c2ccc3c(c2)OCO3)cc1	23	70*	19	17	-13	-4
CO[C@@H](CN(C)S(=O)(=O)c1ccc(Cl)cc1)[C@@H](C)CN([C@H](C)CO)S(=O)(=O)c1cccc(Cl)c1	x	64*[16.7 µM]	x	x	x	-30
SMILES	CDK5 inh	Env fusion inh	GSK3A inh	STK33 kinase inh	GSK3beta inhib	GSIS activator
Cc1noc(C)c1NC(=O)Nc1ccc2c(c1)C(=O)N([C@@H](C)CO)C[C@H](C)[C@H](CN(C)S(=O)(=O)c1cccs1)OCCCC[C@H](C)O2	x	70*[16.7 µM]	x	x	x	-16
Cc1ccc(C(=O)Nc2cccc(C(F)(F)F)c2)cc1NC(=O)c1c[nH]c2cc(C(F)(F)F)ccc2c1=O	-1	x	-1	0	x	x
O=C(O)c1cc(N/N=C/c2ccc3c(c2)OCO3)ccc1Cl	0	-22	x	-2	x	x
O=C(Nc1ccc(Cl)c(C(F)(F)F)c1)[C@@H]1CC=C[C@@H]2CCN(Cc3ccccc3)C(=O)[C@@H]21	2	64*	1	-1	0	6
Cc1nc2ncccn2c1-c1csc(Nc2ccccc2)n1	-1	6	9	-1	-10	x
CC1(C(=O)NCc2ccc3c(c2)OCO3)CCN1Cc1csc2ccccc12 (configuration not stated)	x	98*	x	x	x	-30
CC1(C)CC(=O)C=C(NCc2ccccc2)C1	-1	x	-5	-3	4	-14
COc1cccc(-c2onc3ccc(C(=O)/C=C/N(C)C)cc23)c1	1	24	16	54*	1	0
CCCNC(=O)C[C@@H]1C[C@@H]2c3cc(NC(=O)CN(C)C)ccc3O[C@@H]2[C@H](CO)O1	x	91*[16.7 µM]	x	x	x	-1
CS(=O)(=O)Nc1ccc(-c2ccc(/C=C3\SC(N)=NC3=O)o2)cc1	5	4	55*	-1	0	-13
O=S(=O)(c1ccc(Cl)cc1)N1CCC(O)(CN2CCN(Cc3ccccc3)CC2)CC1	0	1	4	-2	-2	-23
CCOc1ncccc1C(=O)NCCc1ccc(S(N)(=O)=O)cc1	3	4	0	0	x	13
Cc1cc(C2(c3ccc(O)c(C)c3)OC(=O)c3ccccc32)ccc1O	-1	x	-3	0	2	-17
COC(=O)c1cccc(N2C(=O)c3ccccc3S2(=O)=O)c1	0	7	0	-1	-3	x
CSc1nc(-c2cccs2)c(C#N)c(=O)[nH]1	0	1	1	1	3	-27
O=C(NC1CCCCC1)N1CC(=O)N2[C@H](CO)[C@H](c3ccc(-c4cccc(F)c4)cc3)[C@H]2C1	x	x	x	x	x	-22
NC(Cc1ccc(C(F)(F)F)cc1)c1csc(NC(=O)NCCc2ccccc2)n1 (configuration not stated)	x	66*	x	x	x	5
CCOC(=O)c1c2n(c3ccc(OC(C)=O)cc13)CCC2	-1	-28	1	0	-6	48*
O=C(CC1CC1)Nc1ccc2c(c1)[C@H]1C[C@@H](CC(=O)NC3CCCCC3)O[C@@H](CO)[C@H]1O2	x	-19[16.7 µM]	x	x	x	1
C[C@@H]1CN([C@H](C)CO)C(=O)Cc2cc(NC(=O)Nc3ccc(C(F)(F)F)cc3)ccc2O[C@H]1CN(C)S(=O)(=O)c1cccs1	x	14[16.7 µM]	x	x	x	1
Cc1ccc(Cn2ncc3c(N4CCN(c5ccc(C)cc5)CC4)ncnc32)cc1	0	91*	-1	0	0	x

Assay outcomes as filed in PubChem BioAssay.
